Test results published in ChEMBL document CHEMBL1121731, “Synthesis and neuroleptic activity of benzamides. Cis-N-(1-benzyl-2-methylpyrrolidin-3-yl)-5-chloro-2-methoxy-4-(methylamino)benzamide and related compounds” (1981).

Legend:
Format in all cases: functional
Rattus norvegicus [1] = experiment: Subcutaneous dose to inhibit apomorphine-induced stereotyped behavior in 50% of rats
How it was run: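 Test drugs given subcutaneously to rats; 30 min later apomorphine 1.25 mg/kg i.v. Inhibition scored positive unless both gnawing and licking were seen during 20 min after apomorphine. ED50 estimated by Litchfield–Wilcoxon or graphical method, 6–12 rats per dose.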

Rattus norvegicus [2] = organism: Rattus norvegicus; experiment: The inhibitory effect on the continuous avoidance was expressed as the dose to increase the number of electroshocks by 60% of the rats
How it was run: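 Modified Sidman continuous avoidance schedule in rats; shock-shock interval 5 s, response-shock interval 25 s; only rats receiving fewer than 19 shocks/h used. Drugs given subcutaneously; effect expressed as dose raising electroshocks by 60 (1 shock/min) between 1 and 2 h post-dose.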

[3] = Ratio of ED50 for inhibition of catalepsy induction to stereotypy induction
Rattus norvegicus [4] = organism: Rattus norvegicus; experiment: Effective dose to induce catalepsy in 50% of the rats
Rattus norvegicus [5] = organism: Rattus norvegicus; experiment: Effective dose to induce catalepsy in 50% of the rats (95% confidence limits included in parentheses)
[6] = Rattus norvegicus, sc, read-out: ED50

Compound | ED50 (Rattus norvegicus [1]; [6]) [mg/kg] | further results
CCCNc1cc(OC)c(C(=O)NC2CCN(Cc3ccccc3)C2)cc1Cl (configuration not stated) | 17 | –
COc1cc(N)c(Cl)cc1C(=O)NCCN(C)C(C)c1ccccc1 (configuration not stated) | 1 | –
CCCN(CCNC(=O)c1cc(Cl)c(N)cc1OC)Cc1ccc(Cl)cc1 | 3 | –
COc1ccc(S(N)(=O)=O)cc1C(=O)NCCN(C)Cc1ccccc1 | > 30 | –
COc1cc(N(C)C)c(Cl)cc1C(=O)NCCN(C)Cc1ccccc1 | 0.54 | –
COc1cc(N)c(Cl)cc1C(=O)NCCN(Cc1ccc(Cl)cc1)C(C)C | 3 | –
CNc1cc(OC)c(C(=O)NC2CCN(Cc3ccccc3)C2)cc1Cl (configuration not stated) | 0.016 | ED50 (Rattus norvegicus [2]): 0.008 mg/kg; Ratio [3]: 100; ED50 (Rattus norvegicus [4]): 1.6 mg/kg
CNc1cc(OC)c(C(=O)NC2CCN(Cc3ccccc3)C2C)cc1Cl (trans isomer) [NEMONAPRIDE] | – | ED50 (Rattus norvegicus [1]): 0.057 mg/kg
COc1cc(N)c(Cl)cc1C(=O)NCCN(Cc1ccccc1)Cc1ccccc1 | > 30 | –
CNc1cc(OC)c(C(=O)NC2CCN(Cc3ccccc3)C2C)cc1Cl (cis isomer) [NEMONAPRIDE] | – | ED50 (Rattus norvegicus [1]): 0.0076 mg/kg; ED50 (Rattus norvegicus [2]): 0.0034 mg/kg; ED50 (Rattus norvegicus [5]): 0.5 mg/kg
CCN(CCNC(=O)c1cc(Cl)c(N)cc1OC)Cc1ccc(OC)cc1 | 0.2 | –
COc1cc(N)c(Cl)cc1C(=O)NCCN(C)Cc1ccccc1 | 0.38 | –
COc1ccc(S(C)(=O)=O)cc1C(=O)NCCN(C)Cc1ccccc1 | 3 | –
CCN(CCNC(=O)c1cc(Cl)c(N)cc1OC)Cc1ccco1 | 3 | –
CCNS(=O)(=O)c1ccc(OC)c(C(=O)NCCN(C)Cc2ccccc2)c1 | > 30 | –
COc1cc(N)c(Cl)cc1C(=O)NCCN(C)Cc1ccccc1C | 2 | –
COc1cc(N(C)C)c(Cl)cc1C(=O)NC1CCN(Cc2ccccc2)C1 (configuration not stated) | 0.12 | –
COc1cc(NCc2ccccc2)c(Cl)cc1C(=O)NC1CCN(Cc2ccccc2)C1 (configuration not stated) | > 30 | –
CNc1cc(OC)c(C(=O)NCC2CCC(C)N2Cc2ccccc2)cc1Cl.Cl (configuration not stated) | 0.35 | ED50 (Rattus norvegicus [2]): 0.11 mg/kg; Ratio [3]: 39; ED50 (Rattus norvegicus [4]): 13.5 mg/kg
CCN1CCCC1CNC(=O)c1cc(S(=O)(=O)CC)ccc1OC (configuration not stated) [SULTOPRIDE] | 18 | –

Compound | ED50 (Rattus norvegicus [1]; [6]) [mg/kg] | further results
CCNCCNC(=O)c1cc(Cl)c(N)cc1OC [MONODEETHYLATED-MCP] | > 30 | –
COc1cc(N)c(Cl)cc1C(=O)NCCN(C)CC1CCCCC1 | 3 | –
CCC1c2ccccc2CN1CNC(=O)c1cc(Cl)c(N)cc1OC (configuration not stated) | 1 | –
COc1cc(N)c(Cl)cc1C(=O)NC1CCN(C2CCCCC2)C1 (configuration not stated) | 1.8 | –
CCN(CCNC(=O)c1cc(Cl)c(N)cc1OC)Cc1ccccn1 | 30 | –
COc1cc(N(C)C(=O)C(F)(F)F)c(Cl)cc1C(=O)NC1CCN(Cc2ccccc2)C1 (configuration not stated) | 0.3 | –
COc1cc(N(C)C(C)=O)c(Cl)cc1C(=O)NC1CCN(Cc2ccccc2)C1 (configuration not stated) | > 30 | –
O=C(CCCN1CCC(O)(c2ccc(Cl)cc2)CC1)c1ccc(F)cc1 [HALOPERIDOL] | 0.095 | ED50 (Rattus norvegicus [2]): 0.021 mg/kg; Ratio [3]: 11; ED50 (Rattus norvegicus [4]): 1 mg/kg
COc1cc(NC(C)=O)c(Cl)cc1C(=O)NC1CCN(Cc2ccccc2)C1 (configuration not stated) | 1.8 | –
CCNc1cc(OC)c(C(=O)NC2CCN(Cc3ccccc3)C2)cc1Cl (configuration not stated) | 0.1 | –
COc1cc(N(C)C)c(Cl)cc1C(=O)NC1CCN(C2CCCCC2)C1 (configuration not stated) | 1 | –
CCN(CCNC(=O)c1cc(Cl)c(N)cc1OC)Cc1cccc(Cl)c1 | 0.58 | –
CCN1C(CNC(=O)c2cc(Cl)c(NC)cc2OC)CCC1c1ccccc1 (configuration not stated) | > 30 | –
CNc1cc(OC)c(C(=O)NCCN(C)Cc2ccccc2)cc1Cl.Cl | 0.21 | ED50 (Rattus norvegicus [2]): 0.041 mg/kg; Ratio [3]: 79; ED50 (Rattus norvegicus [4]): 16.5 mg/kg
COc1cc(N(C)C)c(Cl)cc1C(=O)NCC1CCCN1C1CCCCC1.O=C(O)C(=O)O (configuration not stated) | > 30 | –
CCN1CCC(NC(=O)c2cc(Cl)c(NC)cc2OC)C1 (configuration not stated) | 10 | –
CCN(CCNC(=O)c1cc(Cl)c(N)cc1OC)Cc1ccccc1 | 0.31 | –
CCCCN(CCNC(=O)c1cc(Cl)c(N)cc1OC)Cc1ccc(Cl)cc1 | 20 | –
COc1cc(N2CCCC2)c(Cl)cc1C(=O)NC1CCN(Cc2ccccc2)C1 (configuration not stated) | 0.6 | –
COc1cc(N)c(Cl)cc1C(=O)NCCN(Cc1ccccc1)C(C)(C)C | > 30 | –

Compound | ED50 (Rattus norvegicus [1]; [6]) [mg/kg] | further results
CCN(CCNC(=O)c1cc(Cl)c(N)cc1OC)Cc1ccccc1OC | 10 | –
CCN(CCNC(=O)c1cc(Cl)c(N)cc1OC)Cc1cccc(OC)c1 | 1 | –
COc1cc(N)c(Cl)cc1C(=O)NCC1CCCN1Cc1ccccc1 (configuration not stated) | 1.1 | –
CN(CCNC(=O)c1ccc(F)cc1)Cc1ccccc1.Cl | > 30 | –
COc1cc(NC=O)c(Cl)cc1C(=O)NC1CCN(Cc2ccccc2)C1 (configuration not stated) | 0.6 | –
COc1cc(C(=O)NCCN(C)Cc2ccccc2)cc(OC)c1OC | > 30 | –
COc1cc(N)c(Cl)cc1C(=O)NCC1CCC(C)N1Cc1ccccc1 (configuration not stated) | 0.67 | –
CCN(CCNC(=O)c1cc(Cl)c(N)cc1OC)Cc1ccccc1Cl | 10 | –
CNc1cc(OC)c(C(=O)NC2CCN(Cc3ccccc3)C2C)cc1Cl (cis isomer) | – | Ratio [3]: 66
COc1ccc(OC)c(C(=O)NCCN(C)Cc2ccccc2)c1.Cl | 3 | –
CCN(CCNC(=O)c1cc(Cl)c(N)cc1OC)Cc1ccc(Cl)cc1 | 0.24 | –
CNc1cc(OC)c(C(=O)NCC2CCCN2Cc2ccccc2)cc1Cl.Cl (configuration not stated) | 0.94 | –
CCN(CC)CCNC(=O)c1cc(Cl)c(N)cc1OC [METOCLOPRAMIDE] | 3.1 | ED50 (Rattus norvegicus [2]): 2.6 mg/kg; Ratio [3]: 8.4; ED50 (Rattus norvegicus [4]): 26 mg/kg
CCN1CCCC1CNC(=O)c1cc(Cl)c(N)cc1OC (configuration not stated) | > 30 | –
COc1ccc(Cl)cc1C(=O)NCCN(C)Cc1ccccc1.Cl | 3 | –
CCN(CCNC(=O)c1cc(Cl)c(N)cc1OC)Cc1ccc(Cl)cc1Cl | 10 | –
COc1cc(N)c(Cl)cc1C(=O)NCCN(C)Cc1ccccc1C(F)(F)F | 30 | –
CCN(CCNC(=O)c1cc(Cl)c(N)cc1OC)Cc1ccc(F)cc1 | 0.2 | –
CCN1CCCC1CNC(=O)c1cc(S(N)(=O)=O)ccc1OC (configuration not stated) [SULPIRIDE] | > 100 | –
COc1cc(N)c(Cl)cc1C(=O)NC1CCN(Cc2ccccc2)C1 (configuration not stated) | 0.17 | –
